Source: ChEMBL document CHEMBL1152217, “Affinity labeling of the proteasome by a belactosin A derived inhibitor” (Bioorg Med Chem Lett, 2008)
The source made the active and inactive calls. The rule behind the calls is not given here. Residues, ends and D or L forms follow the SMILES beside them. *: point of attachment. Cbz = O=C(OCc1ccccc1)*

Columns and labels:
[1] = target: T1, Proteasome Macropain subunit MB1 (Homo sapiens) (UniProt P28074); assay: Inhibition of MG132 binding to beta5 subunit of 20S proteasome in human HeLa cells at 1 uM by Western blotting analysis; assay type: cell-based
T1 sequence (whole entry): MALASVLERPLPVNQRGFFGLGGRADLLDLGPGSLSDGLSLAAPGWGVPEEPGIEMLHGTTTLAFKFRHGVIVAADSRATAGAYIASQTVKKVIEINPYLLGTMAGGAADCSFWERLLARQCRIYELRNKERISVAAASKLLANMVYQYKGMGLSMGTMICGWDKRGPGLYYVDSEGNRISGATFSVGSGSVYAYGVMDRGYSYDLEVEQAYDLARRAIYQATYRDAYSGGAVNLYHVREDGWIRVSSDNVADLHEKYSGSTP
Method in brief: (§1)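 Competition in intact HeLa cells. Cells were preincubated 1 h at 37 °C in serum-free medium with various concentrations of MG132, then given 1.0 µM dansyl-KF33955 for another hour. Cells were pelleted, lysed by sonication in urea/thiourea denaturing buffer, and resolved by SDS-PAGE. Remaining β subunit labeling was detected by anti-dansyl immunoblot.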

[2] = target: T2, Proteasome component C5 (Homo sapiens) (UniProt P20618); assay: Inhibition of MG132 binding to beta-1 subunit of 20S proteasome in human HeLa cells at 1 uM by Western blotting analysis; assay type: cell-based; method in brief: as §1
T2 sequence (whole entry): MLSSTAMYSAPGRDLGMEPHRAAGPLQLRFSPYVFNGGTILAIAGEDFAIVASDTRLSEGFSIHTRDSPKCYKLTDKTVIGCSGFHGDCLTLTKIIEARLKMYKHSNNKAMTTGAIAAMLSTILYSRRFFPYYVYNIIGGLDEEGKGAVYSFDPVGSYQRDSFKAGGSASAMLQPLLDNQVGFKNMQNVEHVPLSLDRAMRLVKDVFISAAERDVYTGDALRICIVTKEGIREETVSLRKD

[3] = Inhibition of PGPH catalytic activity of 20S proteasome in human erythrocytes
Method in brief: (§2)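 Purified human erythrocyte 20S core particle (100–200 ng) mixed with inhibitors at varied concentrations in 25 mM HEPES pH 7.6, 0.5 mM EDTA, 0.03% SDS; SDS left out for the trypsin-like assay. Started by adding fluorogenic AMC substrate: Suc-LLVY-AMC (chymotrypsin-like), Boc-LRR-AMC (trypsin-like), Z-LLE-AMC (PGPH). Fluorescence read up to 1 h (ex 380, em 460 nm). Activity from slope; IC50 derived.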

[4] = Inhibition of chymotrypsin-like activity of 20S proteasome in human erythrocytes; method in brief: as §2
[5] = Inhibition of trypsin-like activity of 20S proteasome in human erythrocytes; method in brief: as §2
[6] = target: Proteasome Macropain subunit (Homo sapiens) (UniProt P49721); assay: Inhibition of clasto-lactacystin binding to beta2 subunit of 20S proteasome in human HeLa cells at 1 uM by Western blotting analysis; assay type: cell-based
[7] = target: T1, Proteasome Macropain subunit MB1 (Homo sapiens); assay: Inhibition of clasto-lactacystin binding to beta5 subunit of 20S proteasome in human HeLa cells at 1 uM by Western blotting analysis; assay type: cell-based
HeLa = assay: Growth inhibition of human HeLa cells after 48 hrs by MTT assay; assay type: functional, cell-based
Method in brief: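 HeLa cells grown in RPMI 1640 with 10% heat-inactivated fetal calf serum plus penicillin/streptomycin under 5% CO2. Inhibitors added at various concentrations for 48 h. Viability by MTT, absorbance at 570 nm. IC50 taken from growth inhibition.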

[8] = target: Proteasome subunit beta type-5 (Homo sapiens) (UniProt P28074); assay: Binding affinity to 20S proteasome beta5 subunit in human erythrocyte at 1 uM after 0.5 hr by Western blotting analysis
[9] = target: T2, Proteasome component C5 (Homo sapiens); assay: Binding affinity to 20S proteasome beta-1 subunit in human erythrocyte at 1 uM after 1 hr by Western blotting analysis
Method in brief: (§3)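 Purified human erythrocyte 20S core particle solution incubated with 1.0 µM dansyl-KF33955 for various times, then diluted directly in 2× denaturing buffer (urea/thiourea/CHAPS/Triton, pH 8.8). Proteins resolved by SDS-PAGE and transferred to PVDF. Labeled β subunits detected by immunoblot with anti-dansyl monoclonal antibody and ECL.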

[10] = target: Proteasome Macropain subunit (Homo sapiens) (UniProt P49721); assay: Binding affinity to 20S proteasome beta2 subunit in intact human HeLa cells at 1 uM by Western blotting analysis; assay type: cell-based; settings: TDE = time-dependent effect
Method in brief: (§4)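 Intact HeLa cells (RPMI 1640, 10% FCS) incubated with 1.0 µM dansyl-KF33955 at 37 °C in serum-free medium for varying times. Cells were pelleted, put in urea/thiourea denaturing buffer at 4 °C and sonicated. Lysates were run on SDS-PAGE and blotted to PVDF. Labeled β subunits were detected with anti-dansyl monoclonal antibody and ECL.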

[11] = target: T1, Proteasome Macropain subunit MB1 (Homo sapiens); assay: Binding affinity to 20S proteasome beta5 subunit in human erythrocyte at 1 uM after 1 hr by Western blotting analysis; method in brief: as §3
[12] = target: T2, Proteasome component C5 (Homo sapiens); assay: Binding affinity to 26S proteasome beta-1 subunit in human HeLa cell extract at 1 uM by Western blotting analysis; assay type: cell-free
Method in brief: (§5)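 26S proteasome extract from HeLa cells at 50–80% confluency. Cells were washed in ice-cold PBS and resuspended in pH 7.5 Tris buffer with sucrose, MgCl2, EDTA, DTT and 1 mM ATP. They were permeabilized with 0.025% digitonin for 5 min on ice, and the cytosol was recovered at 15,000g. The extract was labeled with 1.0 µM dansyl-KF33955 for various times, diluted in 2× denaturing buffer, resolved by SDS-PAGE and immunoblotted with anti-dansyl antibody.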

[13] = target: T1, Proteasome Macropain subunit MB1 (Homo sapiens); assay: Binding affinity to 20S proteasome beta5 subunit in intact human HeLa cells at 1 uM by Western blotting analysis; assay type: cell-based; settings: TDE = time-dependent effect; method in brief: as §4
[14] = target: T2, Proteasome component C5 (Homo sapiens); assay: Binding affinity to 20S proteasome beta-1 subunit in human erythrocyte at 1 uM by Western blotting analysis; method in brief: as §3
[15] = target: Proteasome Macropain subunit (Homo sapiens) (UniProt P49721); assay: Binding affinity to 20S proteasome beta2 subunit in human HeLa cell extract at 1 uM by Western blotting analysis; assay type: cell-free; method in brief: as §5
[16] = target: T1, Proteasome Macropain subunit MB1 (Homo sapiens); assay: Binding affinity to 20S proteasome beta5 subunit in human erythrocyte at 1 uM by Western blotting analysis; method in brief: as §3
[17] = target: T1, Proteasome Macropain subunit MB1 (Homo sapiens); assay: Binding affinity to 20S proteasome beta5 subunit in human HeLa cell extract at 1 uM by Western blotting analysis; assay type: cell-free; method in brief: as §5
[18] = target: Proteasome Macropain subunit (Homo sapiens) (UniProt P49721); assay: Binding affinity to 20S proteasome beta2 subunit in human erythrocyte at 1 uM after 0.5 hr by Western blotting analysis; method in brief: as §3
[19] = target: T2, Proteasome component C5 (Homo sapiens); assay: Binding affinity to 20S proteasome beta-1 subunit in human erythrocyte at 1 uM after 0.5 hr by Western blotting analysis; method in brief: as §3
[20] = target: Proteasome Macropain subunit (Homo sapiens) (UniProt P49721); assay: Binding affinity to 20S proteasome beta2 subunit in human erythrocyte at 1 uM after 1 hr by Western blotting analysis; method in brief: as §3
[21] = target: T2, Proteasome component C5 (Homo sapiens); assay: Binding affinity to 20S proteasome beta-1 subunit in intact human HeLa cells at 1 uM by Western blotting analysis; assay type: cell-based; settings: TDE = time-dependent effect; method in brief: as §4
[22] = target: Proteasome Macropain subunit (Homo sapiens) (UniProt P49721); assay: Binding affinity to 20S proteasome beta2 subunit in human erythrocyte at 1 uM by Western blotting analysis; method in brief: as §3

Sequence of Proteasome Macropain subunit (Homo sapiens) (P49721 whole entry): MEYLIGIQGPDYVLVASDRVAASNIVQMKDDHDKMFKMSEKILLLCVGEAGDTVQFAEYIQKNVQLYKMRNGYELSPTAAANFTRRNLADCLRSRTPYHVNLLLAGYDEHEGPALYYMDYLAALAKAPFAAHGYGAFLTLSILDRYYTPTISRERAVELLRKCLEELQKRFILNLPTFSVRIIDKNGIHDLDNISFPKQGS

| Activity [1] | Activity [2] | SMILES | IC50 [3] [nM] | IC50 [4] [nM] | IC50 [5] [nM] | Activity [6] | Activity [7] | IC50 (HeLa) [nM] | further results |
| --- | --- | --- | --- | --- | --- | --- | --- | --- | --- |
| Active | Active | CC(C)C[C@@H](C=O)NC(=O)[C@H](CC(C)C)NC(=O)[C@H](CC(C)C)NC(=O)OCc1ccccc1 [MG-132] (Cbz-Leu-Leu-Leu-aldehyde) | 120 | 11 | 2100 | – | – | – | – |
| – | – | CC(C)[C@H](O)[C@]12NC(=O)[C@H](C)[C@@H]1OC2=O | 8300 | 29 | 690 | Active | Active | – | – |
| – | – | CC[C@H](C)[C@@H]1C(=O)O[C@H]1C(=O)N[C@H]1C[C@H]1C[C@H](NC(=O)[C@H](C)N)C(=O)OCc1ccccc1 | 3700 | 340 | 450 | – | – | 500 | – |
| Active | Active | CC[C@H](C)[C@@H]1C(=O)O[C@H]1C(=O)N[C@H]1C[C@H]1C[C@H](NC(=O)[C@H](C)NC(=O)CCCCCNS(=O)(=O)c1cccc2c(N(C)C)cccc12)C(=O)OCc1ccccc1 | 150 | 29 | 2100 | Active | Active | 9800 | Activity [8]: Active; Activity [9]: Active; Activity [10]: tde; Activity [11]: Active; Activity [12]: Active; Activity [13]: tde; Activity [14]: Active; Activity [15]: Active; Activity [16]: Active; Activity [17]: Active; Activity [18]: Active; Activity [19]: Active; Activity [20]: Active; Activity [21]: tde; Activity [22]: Active |
| – | – | CC[C@H](C)[C@@H]1C(=O)O[C@H]1C(=O)N[C@H]1C[C@H]1C[C@H](NC(=O)[C@H](C)N)C(=O)O [BELACTOSIN A] | 14000 | 820 | 4900 | – | – | 37000 | – |
